What was measured:
SNB-75 = experiment: Cytotoxicity against human SNB75 cells after 72 hrs by SRB assay; type: functional; conditions: SNB-75, 72 h
SF-268 = experiment: Cytotoxicity against human SF268 cells after 72 hrs by SRB assay; type: functional; conditions: SF-268, 72 h
A549 = experiment: Cytotoxicity against human A549 cells after 72 hrs by SRB assay; type: functional, cell-based; conditions: A549, 72 h
Summary of the method: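 Adherent cells grown at 37 °C and 5% CO2. Seeded at 1×10^4/well 24 h before dosing, then 72 h at 10–0.01 µg/mL final. Fixed with cold 50% TCA, stained with 0.4% SRB, dye extracted in 10 mM Tris, read at 540 nm.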

OVCAR-4 = experiment: Cytotoxicity against human OVCAR4 cells after 72 hrs by SRB assay; type: functional; conditions: OVCAR-4, 72 h
MKN-7 = experiment: Cytotoxicity against human MKN7 cells after 72 hrs by SRB assay; type: functional; conditions: MKN-7, 72 h
PC-3 = experiment: Cytotoxicity against human PC3 cells after 72 hrs by SRB assay; type: functional; conditions: PC-3, 72 h
LOX IMVI = experiment: Cytotoxicity against human LOXIMVI cells after 72 hrs by SRB assay; type: functional
NCI-H23 = experiment: Cytotoxicity against human NCI-H23 cells after 72 hrs by SRB assay; type: functional; conditions: NCI-H23, 72 h
MV4-11 = experiment: Antiproliferative activity against human MV4-11 cells after 72 hrs by MTT assay; type: functional, cell-based; conditions: MV4-11, 72 h
DMS-114 = experiment: Cytotoxicity against human DMS114 cells after 72 hrs by SRB assay; type: functional; conditions: DMS-114, 72 h
MKN-74 = experiment: Cytotoxicity against human MKN74 cells after 72 hrs by SRB assay; type: functional; conditions: MKN-74, 72 h
HT-29 = experiment: Cytotoxicity against human HT-29 cells after 72 hrs by SRB assay; type: functional; conditions: HT-29, 72 h
SF-539 = experiment: Cytotoxicity against human SF539 cells after 72 hrs by SRB assay; type: functional; conditions: SF-539, 72 h
[1] = Cytotoxicity against human HBC5 cells after 72 hrs by SRB assay; type: functional; conditions: HBC5, 72 h
NCI-H522 = experiment: Cytotoxicity against human NCI-H522 cells after 72 hrs by SRB assay; type: functional; conditions: NCI-H522, 72 h
OVCAR-8 = experiment: Cytotoxicity against human OVCAR8 cells after 72 hrs by SRB assay; type: functional; conditions: OVCAR-8, 72 h
MCF7 = experiment: Cytotoxicity against human MCF7 cells after 72 hrs by SRB assay; type: functional; conditions: MCF7, 72 h
HCC 2998 = experiment: Cytotoxicity against human HCC2998 cells after 72 hrs by SRB assay; type: functional; conditions: HCC 2998, 72 h
OVCAR-5 = experiment: Cytotoxicity against human OVCAR5 cells after 72 hrs by SRB assay; type: functional; conditions: OVCAR-5, 72 h
KM12 = experiment: Cytotoxicity against human KM12 cells after 72 hrs by SRB assay; type: functional; conditions: KM12, 72 h
OVCAR-3 = experiment: Cytotoxicity against human OVCAR3 cells after 72 hrs by SRB assay; type: functional; conditions: OVCAR-3, 72 h
[2] = Cytotoxicity against human BSY1 cells after 72 hrs by SRB assay; type: functional; conditions: BSY-1, 72 h
MKN-45 = experiment: Cytotoxicity against human MKN45 cells after 72 hrs by SRB assay; type: functional; conditions: MKN-45, 72 h
SF-295 = experiment: Cytotoxicity against human SF295 cells after 72 hrs by SRB assay; type: functional; conditions: SF-295, 72 h
SNB-78 = experiment: Cytotoxicity against human SNB78 cells after 72 hrs by SRB assay; type: functional; conditions: SNB-78, 72 h
ACHN = experiment: Cytotoxicity against human ACHN cells after 72 hrs by SRB assay; type: functional
St-4 = experiment: Cytotoxicity against human St-4 cells after 72 hrs by SRB assay; type: functional; conditions: St-4, 72 h
SK-OV-3 = experiment: Cytotoxicity against human SKOV3 cells after 72 hrs by SRB assay; type: functional; conditions: SK-OV-3, 72 h
[3] = read-out: LC50 (the source's name)

Structure (SMILES): COc1ccc(C2O[C@]34CC(c5cccc(OC)c5)OC(=O)C3=C[C@@]2(C)OO4)cc1 (some centres not stated)
- TGI (SNB-75): 28 µM
- GI50 (SNB-75; read-out: GI50): 12 µM
- CC50 (SNB-75; [3]): 64 µM
- TGI (SF-268): 36 µM
- GI50 (SF-268; read-out: GI50): 14 µM
- CC50 (SF-268; [3]): 92 µM
- TGI (A549): 37 µM
- GI50 (A549; read-out: GI50): 18 µM
- CC50 (A549; [3]): 72 µM
- TGI (OVCAR-4): 11 µM
- GI50 (OVCAR-4; read-out: GI50): 1.5 µM
- CC50 (OVCAR-4; [3]): 42 µM
- TGI (MKN-7): 14 µM
- GI50 (MKN-7; read-out: GI50): 3.4 µM
- CC50 (MKN-7; [3]): 90 µM
- TGI (PC-3): 27 µM
- GI50 (PC-3; read-out: GI50): 13 µM
- CC50 (PC-3; [3]): 56 µM
- TGI (LOX IMVI): 9 µM
- GI50 (LOX IMVI; read-out: GI50): 1 µM
- CC50 (LOX IMVI; [3]): 7.5 µM
- TGI (NCI-H23): 36 µM
- GI50 (NCI-H23; read-out: GI50): 17 µM
- CC50 (NCI-H23; [3]): 79 µM
- IC50 (MV4-11): 4.68 µM
- TGI (DMS-114): 20 µM
- GI50 (DMS-114; read-out: GI50): 4.4 µM
- CC50 (DMS-114; [3]): 95 µM
- TGI (MKN-74): 37 µM
- GI50 (MKN-74; read-out: GI50): 14 µM
- CC50 (MKN-74; [3]): 96 µM
- TGI (HT-29): 27 µM
- GI50 (HT-29; read-out: GI50): 5.2 µM
- CC50 (HT-29; [3]): 100 µM
- TGI (SF-539): 5.4 µM
- GI50 (SF-539; read-out: GI50): 2.8 µM
- CC50 (SF-539; [3]): 14 µM
- TGI [1]: 4.1 µM
- GI50 ([1]; read-out: GI50): 1.9 µM
- CC50 [1, 3]: 8.8 µM
- TGI (NCI-H522): 5 µM
- GI50 (NCI-H522; read-out: GI50): 2 µM
- CC50 (NCI-H522; [3]): 22 µM
- TGI (OVCAR-8): 38 µM
- GI50 (OVCAR-8; read-out: GI50): 9.4 µM
- CC50 (OVCAR-8; [3]): 100 µM
- TGI (MCF7): 29 µM
- GI50 (MCF7; read-out: GI50): 10 µM
- CC50 (MCF7; [3]): 87 µM
- TGI (HCC 2998): 22 µM
- GI50 (HCC 2998; read-out: GI50): 6.3 µM
- CC50 (HCC 2998; [3]): 62 µM
- TGI (OVCAR-5): 7.4 µM
- GI50 (OVCAR-5; read-out: GI50): 2.8 µM
- CC50 (OVCAR-5; [3]): 27 µM
- TGI (KM12): 39 µM
- GI50 (KM12; read-out: GI50): 18 µM
- CC50 (KM12; [3]): 85 µM
- TGI (OVCAR-3): 5.1 µM
- GI50 (OVCAR-3; read-out: GI50): 2.4 µM
- CC50 (OVCAR-3; [3]): 13 µM
- TGI [2]: 17 µM
- GI50 ([2]; read-out: GI50): 5 µM
- CC50 [2, 3]: 46 µM
- TGI (MKN-45): 30 µM
- GI50 (MKN-45; read-out: GI50): 16 µM
- CC50 (MKN-45; [3]): 57 µM
- TGI (SF-295): 33 µM
- GI50 (SF-295; read-out: GI50): 18 µM
- CC50 (SF-295; [3]): 60 µM
- TGI (SNB-78): 34 µM
- GI50 (SNB-78; read-out: GI50): 13 µM
- CC50 (SNB-78; [3]): 90 µM
- TGI (ACHN): 29 µM
- GI50 (ACHN; read-out: GI50): 15 µM
- CC50 (ACHN; [3]): 56 µM
- TGI (St-4): 45 µM
- GI50 (St-4; read-out: GI50): 18 µM
- CC50 (St-4; [3]): 100 µM
- TGI (SK-OV-3): 33 µM
- GI50 (SK-OV-3; read-out: GI50): 1.9 µM
- CC50 (SK-OV-3; [3]): 58 µM
